# Bioassay records from PubChem.
# Rows were chosen to be rich in hits. Some 3.7% of all compounds tested hit in one or more screens of this group.
# SR-BI DiI-HDL act – SR-BI HDL lipid transfer activation; CHO ldlA[mSR-BI] cells, DiI-HDL uptake fluorescence, 3 h; 100 = double the neutral-control signal; activation, % at 12.5 µM; hit rate 0.096% among 320,000;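 active means mean replicate activation of at least 60% and every replicate at or above 60%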;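 further: 0% = median plate neutral-control signal and 100% = twice that signal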
#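 Material: SR-BI-overexpressing, LDLR-lacking CHO cells | Dosing: Single compound concentration, delivered by pin transfer | Probe or stimulus: Labelled HDL, 10 µg/mL | Signal: Bottom-read cell fluorescence after medium removal, ex 550/em 595 nm | Schedule: 3 h, 37 °C | Evaluation: HDL uptake via cellular fluorescence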
# GAA850 FXN act – activators of GAA850 frataxin (FXN) promoter; HEK293 lucGAA850 FXN promoter luciferase reporter, 24 h; percent of 10 µM SAHA response; activation, % at 6 µM; hit rate 0.56% among 360,000; AID 540364;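 active means activation above the average of all compounds screened plus 3 SD, cutoff fixed separately per campaign, cut at about 7.5% in these data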;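 further: 0% = DMSO wells and 100% = 10 µM SAHA wells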
# AHR act – activators of human aryl hydrocarbon receptor | P35869 | AHR-responsive luciferase reporter cells, luminescence | activation, % at 5 µM | hit rate 2.5% among 320,000 | AID 2796; in the data active means activation above about 47%;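 further: 0% = vehicle wells and 100% = reference agonist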
# GASC-1 inh – inhibitors of human GASC-1 (JMJD2C) demethylase. hit rate 0.069% among 330,000. GST-JMJD2C(1-420) H3K9me3 demethylation, DELFIA europium. Q9H3R0. inhibition, % at 2.35 µM;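 active means more than half of a compound's replicate wells show inhibition beyond 50%, single wells judged on their own value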;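 further: signal counts dimethyl H3K9 product captured on neutravidin plate; 0% = median of DMSO wells and 100% = 0.3 times that DMSO median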
# Target sequence (Q9H3R0 1-420 limits assumed): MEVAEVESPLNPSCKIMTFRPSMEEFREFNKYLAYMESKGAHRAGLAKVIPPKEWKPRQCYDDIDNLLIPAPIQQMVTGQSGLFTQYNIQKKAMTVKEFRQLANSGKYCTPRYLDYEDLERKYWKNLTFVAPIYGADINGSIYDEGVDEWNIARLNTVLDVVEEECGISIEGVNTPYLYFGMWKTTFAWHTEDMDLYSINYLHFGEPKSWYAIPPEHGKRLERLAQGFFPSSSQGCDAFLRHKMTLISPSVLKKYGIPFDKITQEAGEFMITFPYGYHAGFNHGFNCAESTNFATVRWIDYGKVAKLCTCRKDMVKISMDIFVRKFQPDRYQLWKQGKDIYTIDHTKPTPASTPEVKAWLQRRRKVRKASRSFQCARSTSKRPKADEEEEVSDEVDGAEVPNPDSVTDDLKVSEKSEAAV
# SR-BI DiI inh – inhibitors of mouse SR-BI mediated HDL lipid uptake. Q61009. ldlA[mSR-BI] CHO cells, DiI-HDL uptake fluorescence, 3 h. hit rate 0.96% among 320,000. inhibition, % at 12.5 µM;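 active means mean replicate inhibition of at least 70% and a set share of replicates each scoring 70 or more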;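 further: 0% = median of neutral control wells and 100% = median of positive control wells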
# AHR act confirm – confirmation of human aryl hydrocarbon receptor activators. shares compounds with AHR act. human cells, AHR-responsive luciferase reporter, luminescence. hit rate 87% among 2,300. activation, % at 9 µM; in the data active means activation above about 49%;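 further: HepG2 hepatoma cells carrying a DRE-driven firefly luciferase reporter; 0% = vehicle wells and 100% = reference agonist wells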
# PXR counter – activates human PXR in AHR activator counter-screen. hit rate 88% among 2,300. cell-based PXR reporter, luciferase luminescence. activation, % at 11.6 µM. shares compounds with AHR act; in the data active means activation above about 11%;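 further: human hepatoma DPX-2 cells expressing full-length human PXR; 0% = DMSO and 100% = reference agonist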
# * hit, by the source's call; x = no result given.
SMILES,SR-BI DiI-HDL act,GAA850 FXN act,AHR act,GASC-1 inh,SR-BI DiI inh,AHR act confirm,PXR counter
Cc1[nH]n(-c2cccc3ccccc23)c(=O)c1/C=N/NC(=O)c1cccc([N+](=O)[O-])c1,-62,-1,13,15,62,x,x
O=C(Nc1cccc(C(F)(F)F)c1)c1cccnn1,6,-1,20,-1,-6,x,x
COc1ccccc1CNC(=O)c1cc2c(=O)[nH]c3ccccc3c2n1C,x,x,0,-30,x,x,x
O=S(=O)(Nc1cccc(-c2nc3cccnc3s2)c1)c1cccs1,x,3,5,-6,x,x,x
Clc1ccc(-n2nnc(-c3cccnc3)n2)cc1Cl,20,2,112*,6,-20,135*,38*
Cc1cc(C)nc(/N=C(\N)Nc2ccc(C)c([N+](=O)[O-])c2)n1,29,0,122*,-4,-29,84*,68*
Cc1cc(C)nc(/N=C(\N)N2CCCCCC2)n1,9,2,5,3,-9,x,x
O=C(Nc1ccc2oc(-c3ccccc3)nc2c1)c1cc(-n2cnnc2)ccc1Cl,-68,2,-5,-8,68,x,x
COc1cccc(/C=N/n2c(=O)[nH]c3ccccc32)c1OC,1,3,118*,-7,-1,94*,18*
COc1cccc(CN(C)c2nc(-c3cccs3)nc3ccccc23)c1,-24,2,12,0,24,x,x
Clc1cc(Cl)c2nc(N3CCCC3)sc2c1,-19,2,88*,-20,19,95*,28*
COc1ccc(CN2C(=O)C(CC(=O)NCCCN(C)C)CC(C(=O)N(C(C)C)C(C)C)=C2C)cc1 (stereo not given),x,4,x,x,x,x,x
c1ccc(-c2noc(-c3cccc4ccccc34)n2)nc1,10,1,103*,-4,-10,21,10
COc1ccc([C@@H]2[C@@H]3C(=O)N(C(C)(C)C)C(=O)[C@@H]3[C@]3(Cc4ccc(Cl)cc4)C(=O)N(c4cccc(C)c4)C(=O)N23)cc1,16,7,1,3,-16,x,x
COc1ccccc1N(CC(=O)Nc1ccc2c(c1)OCO2)S(=O)(=O)c1ccccc1,9,-3,98*,10,-9,97*,187*
Cc1nnc2c(-c3ccccc3)nc3ccccc3n12,5,2,89*,7,-5,109*,13*
COc1ccc(C(NC(=O)C2CCN(Cc3ccc(Oc4ccccc4)cc3)CC2)c2ccccc2C)cn1 (stereo not given),x,-2,x,x,x,x,x
COc1cc2c(cc1NC(=O)C(C)NCc1ccccc1)oc1ccccc12 (stereo not given),-46,5,117*,-12,46,133*,90*
Cc1ccc2nc(C)c3c(c2c1)OC(C(C)(Cl)Br)C3 (stereo not given),-31,2,1,9,33,x,x
CC(=NNC(=S)Nc1ccccc1)c1ccccn1,x,1,x,x,x,x,x
COc1ccc(OC)c(NC(=O)c2sc3ncnc(N4CCN(c5ccccn5)CC4)c3c2C)c1,-30,-2,-4,-4,30,x,x
COc1cc(OC)c(OC)cc1/C=C1\SC(N2CCCCC2)=NC1=O,-13,7,10,1,13,x,x
Cc1ccccc1C(=O)Nc1ccc(Br)c(C)n1,-38,3,88*,15,38,130*,52*
CCCCN1C(=O)C(=O)NC[C@@H]1CCCCN,4,-1,0,25,-4,x,x
CCOc1ccccc1Nc1nc(N)nc(CSc2nccc(C)n2)n1,-9,1,81*,3,9,70*,60*
SMILES,SR-BI DiI-HDL act,GAA850 FXN act,AHR act,GASC-1 inh,SR-BI DiI inh,AHR act confirm,PXR counter
Cc1nc(Cl)sc1C(=O)Nc1ccc(C(F)(F)F)cc1,5,1,99*,-19,-5,106*,x
Clc1ccc(-n2nnc(-c3nccs3)n2)cc1Cl,1,5,116*,17,-1,84*,33*
CC(=O)c1ccc(NC(=S)Nc2cccc3ccccc23)cc1,12,-1,99*,-3,-12,24,86*
Cn1cc(/C=N\NC(=O)C2COc3ccccc3O2)c2ccccc21 (stereo not given),x,x,97*,-6,x,71*,12*
O=C(Nc1nc2c(Cl)ccc(Cl)c2s1)C1CC1,-26,1,27,6,26,x,x
Brc1ccc(-c2nnc(-c3ccccc3)c(N3CCSCC3)n2)cc1,-69,1,123*,0,69,93*,75*
COc1ccc(/C=N/Nc2snc(SC)c2C#N)cc1OC,-63,5,84*,-7,63,137*,25*
CCN(CC)c1nc(-c2ccccc2)nc2ccccc12,-29,1,108*,-9,29,78*,91*
Cc1csc(-c2coc3cc(O)cc(C)c3c2=O)n1,-5,3,95*,-5,11,126*,21*
Cc1ccc(/C=N/Nc2nc3ccccc3s2)o1,-5,4,111*,-11,5,113*,14*
CN1/C(=C\C=C2/SC(=S)NC2=O)C(C)(C)c2ccccc21,7,-2,-2,-39,-7,x,x
C=CCOc1c(Br)cc(/C=N/NC(N)=O)cc1OC,20,3,89*,8,-20,112*,25*
CN1CCN(C2=Nc3cc(F)ccc3Cc3ccccc32)CC1,x,x,-4,13,x,x,x
Cc1ccc(C(=O)N/C(=C\c2cn(C)c3ccccc23)C(=O)OCCN(C)C)cc1,7,1,46,2,-7,x,x
COc1ccc2c(c1)CCc1sc(NC(=O)c3ccc(C)cc3)nc1-2,-15,-3,0,-2,15,x,x
O=C(NCc1ccccn1)C1CCN(S(=O)(=O)c2ccccc2F)CC1,28,1,1,1,-28,x,x
O=C(NNC(=O)c1sccc1-n1cccc1)c1ccc(Cl)cc1,-3,0,90*,-2,3,100*,28*
Cc1ccc(C(=O)Nc2cc([N+](=O)[O-])ccc2C)cc1,-19,5,16,3,19,x,x
O=C(O)c1ccc(CNC(=O)C2CCCN2C(=O)OCc2ccccc2)cc1 (stereo not given),6,2,x,-2,-6,x,x
C#Cc1ccc2c(c1)COc1c3ccccc3nn1-2,-6,4,88*,3,6,62*,25*
O=C(Cc1c[nH]c2ccccc12)Nc1nnc(C2CC2)s1,12,-4,91*,23,-12,90*,20*
COc1ccccc1-c1sc2cc3c(cc2c1C#Cc1ccccn1)OCO3,-24,1,104*,3,24,116*,176*
Cc1ccc2cc3c(NC(=O)c4cccnc4)nn(C)c3nc2c1,-2,-1,114*,-1,2,93*,14*
